# Calls of active or inactive are those of the source. The calls are words filed in the database; no cut-off is given here.
# Test system: Plasmodium falciparum
# Experiment: Antimalarial activity against chloroquine-sensitive Plasmodium falciparum FCK2
# Format: functional, organism-based
# Conditions: not given
# Method in brief: (§1)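 Sorbitol-synchronised P. falciparum cultured in RPMI 1640 with 10% human serum, 0.225% sodium bicarbonate and 0.01 mg/mL gentamicin. Infected red cells (1–2% parasitemia, ring stage) were used at 2% hematocrit with varying inhibitor concentrations (final DMSO ≤0.05%; 0.05% DMSO as solvent control), starting at early trophozoite and dosing up to day 4. Parasitemia was read by Giemsa microscopy, and IC50 was fitted by non-linear regression of relative % parasitemia versus log concentration.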
SMILES,IC50,MIC
COc1cc(/C=C/C(=O)CC(=O)/C=C/c2ccc(O)c(OC)c2)ccc1O [CURCUMIN],3.25 µM,13.2 µM
COc1cc(C=C(C(=O)/C=C/c2ccc(O)c(OC)c2)C(=O)/C=C/c2ccc(O)c(OC)c2)ccc1O,0.92 µM,5.2 µM
COc1cc(/C=C/c2cc(/C=C/c3ccc(O)c(OC)c3)n(-c3ccccc3)n2)ccc1O,8.48 µM,22.4 µM
COc1cc(/C=C/C(=O)CC(=O)/C=C/c2ccc(OC(C)=O)c(OC)c2)ccc1OC(C)=O,2.34 µM,14.9 µM
COc1ccc(/C=C/C(=O)CC(=O)/C=C/c2ccc(OC)c(OC)c2)cc1OC [TETRAMETHOXYCURCUMIN],7.86 µM,29.6 µM
COc1cc(/C=C/c2cc(/C=C/c3ccc(O)c(OC)c3)n(-c3ccc(F)cc3)n2)ccc1O,2.42 µM,14.3 µM
COc1cc(/C=C/c2cc(/C=C/c3ccc(O)c(OC)c3)[nH]n2)ccc1O [CURCUMIN PYRAZOLE],0.48 µM,3.9 µM
COc1cc(/C=C/C(=O)C(=Cc2ccccc2)C(=O)/C=C/c2ccc(O)c(OC)c2)ccc1O,3.89 µM,16.5 µM
COc1cc(/C=C/c2cc(/C=C/c3ccc(O)c(OC)c3)on2)ccc1O,8.44 µM,27.3 µM
COc1cc(/C=C/c2cc(/C=C/c3ccc(O)c(OC)c3)n(-c3cccc([N+](=O)[O-])c3)n2)ccc1O,0.87 µM,4.9 µM
COc1cc(/C=C/C(=O)C(=Cc2ccc(O)cc2)C(=O)/C=C/c2ccc(O)c(OC)c2)ccc1O,5.85 µM,23.7 µM
COc1cc(/C=C/c2cc(/C=C/c3ccc(O)c(OC)c3)n(-c3ccc(Cl)cc3Cl)n2)ccc1O,4.65 µM,21.8 µM
COc1ccc(-n2nc(/C=C/c3ccc(O)c(OC)c3)cc2/C=C/c2ccc(O)c(OC)c2)cc1,22.6 µM,35.8 µM

# Test system: Plasmodium falciparum
# Experiment: Antimalarial activity against chloroquine-resistant Plasmodium falciparum MP14
# Format: functional, organism-based
# Conditions: not given
# Method in brief: as §1
SMILES,IC50,MIC
COc1cc(/C=C/C(=O)CC(=O)/C=C/c2ccc(O)c(OC)c2)ccc1O [CURCUMIN],4.21 µM,14.4 µM
COc1cc(C=C(C(=O)/C=C/c2ccc(O)c(OC)c2)C(=O)/C=C/c2ccc(O)c(OC)c2)ccc1O,0.75 µM,4.8 µM
COc1cc(/C=C/c2cc(/C=C/c3ccc(O)c(OC)c3)n(-c3ccccc3)n2)ccc1O,9.1 µM,25 µM
COc1cc(/C=C/C(=O)CC(=O)/C=C/c2ccc(OC(C)=O)c(OC)c2)ccc1OC(C)=O,2.51 µM,15.3 µM
COc1ccc(/C=C/C(=O)CC(=O)/C=C/c2ccc(OC)c(OC)c2)cc1OC [TETRAMETHOXYCURCUMIN],8.4 µM,29.1 µM
COc1cc(/C=C/c2cc(/C=C/c3ccc(O)c(OC)c3)n(-c3ccc(F)cc3)n2)ccc1O,2.1 µM,12.9 µM
COc1cc(/C=C/c2cc(/C=C/c3ccc(O)c(OC)c3)[nH]n2)ccc1O [CURCUMIN PYRAZOLE],0.45 µM,3.6 µM
COc1cc(/C=C/C(=O)C(=Cc2ccccc2)C(=O)/C=C/c2ccc(O)c(OC)c2)ccc1O,4.12 µM,17.2 µM
COc1cc(/C=C/c2cc(/C=C/c3ccc(O)c(OC)c3)on2)ccc1O,7.92 µM,25.3 µM
COc1cc(/C=C/c2cc(/C=C/c3ccc(O)c(OC)c3)n(-c3cccc([N+](=O)[O-])c3)n2)ccc1O,0.89 µM,5.1 µM
COc1cc(/C=C/C(=O)C(=Cc2ccc(O)cc2)C(=O)/C=C/c2ccc(O)c(OC)c2)ccc1O,5.36 µM,23.1 µM
COc1cc(/C=C/c2cc(/C=C/c3ccc(O)c(OC)c3)n(-c3ccc(Cl)cc3Cl)n2)ccc1O,4.8 µM,21.4 µM
COc1ccc(-n2nc(/C=C/c3ccc(O)c(OC)c3)cc2/C=C/c2ccc(O)c(OC)c2)cc1,24.6 µM,41.2 µM

# Test system: Plasmodium falciparum
# Experiment: Antimalarial activity against chloroquine-sensitive Plasmodium falciparum FCK2 in red blood cells as reduced parasitemia in [3H]hypoxanthine uptake
# Format: functional, organism-based
# Conditions: in the assay text read “by microscopic examination” for “in [3H]hypoxanthine uptake”
row,SMILES,Activity
1,COc1cc(/C=C/c2cc(/C=C/c3ccc(O)c(OC)c3)n(-c3cccc([N+](=O)[O-])c3)n2)ccc1O,Active

# Test system: Plasmodium falciparum
# Experiment: Antimalarial activity against chloroquine-resistant Plasmodium falciparum MP14 in red blood cells as reduced parasitemia in [3H]hypoxanthine uptake assay
# Format: functional, organism-based
# Conditions: not given
# Method in brief: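 Ring-stage synchronised parasites were used at 2–3% hematocrit and 1–2% initial parasitemia, in duplicate. Varying inhibitor concentrations (final DMSO ≤0.05%) were added in fresh medium every 24 h for 48 h. [3H]-hypoxanthine was then added for 36 h, and cells were harvested onto glass-fibre filters and read by scintillation counting. IC50 came from a non-linear regression fit of relative % parasitemia versus log concentration.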
row,SMILES,Activity
1,COc1cc(/C=C/c2cc(/C=C/c3ccc(O)c(OC)c3)n(-c3cccc([N+](=O)[O-])c3)n2)ccc1O,Active
